# Experimental data published in PubChem BioAssay AID493080 (Broad Institute, 2011).
# “And” between values parts separate entries of the source, which are not always exact repeats. Equal entries are not always repeated. The source made the active and inactive calls.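 Rule for the calls: active = growth inhibition with fitted AC50 no more than ten times the top valid dose; inconclusive = flat fit at 30 to 70% inhibition, or bad fit; inactive = the rest, including rises in signal.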
# Assays:
# [1] = tested on: C. albicans CaCi-2 + fluconazole, Alamar Blue growth, 48 h; experiment: growth inhibition of fluconazole-resistant C. albicans, confirmation, dry powder retest, set 3 (AID 493080)
# Procedure, shortened: (§1)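 Test system: fluconazole-resistant Candida albicans clinical isolate CaCi-2; Quantity: inoculum A600 0.00015; Buffer or medium: RPMI medium, MOPS-buffered; Probe or stimulus: fluconazole 8 µg/mL; Dosing: pin-transferred compounds; Times: 48 h compound exposure, 37 °C, then Alamar Blue 2 h; Detection: Alamar Blue fluorescence, excitation 544 nm, emission 590 nm; Benchmarks: geldanamycin as positive control.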
# [2] = as above; settings: C. albicans CaCi-2 + fluconazole, Alamar Blue growth, 48 h
# Procedure, shortened: as §1
Structure (SMILES),AC50 [1],"activity change, negative = inhibition ([2]; at 12 µM (top of the series))",also measured
O=C(c1ccc(Cl)cc1)N1CCN(c2nc3ccccc3s2)CC1,4120 nM,,
CC1CCN(C(=O)Cn2c3ccccc3c3nc4n(c(=O)c32)CCS4)CC1,2200 nM,,
COC(=O)Cn1nc(-c2ccccc2)c2ccccc21,2110 nM,,
O=C(O)c1nn(Cc2ccc(Cl)cc2)c2ccccc12,,-7.95% (inactive),
O=C(Cn1c2ccccc2c2nc3n(c(=O)c21)CCCS3)c1ccc(F)cc1,,3.71% (inactive),
O=C(c1ccc(Cl)cc1)N1CCN(c2ccc(C(F)(F)F)cn2)CC1,> 12000 nM (inactive),,
O=C(O)Cn1nc(-c2ccccc2)c2ccccc21,,-8.71% (inactive),
O=C(Cn1c2ccc(F)cc2c2nc3n(c(=O)c21)CCS3)N1CCCCC1,384 nM,,
CCCNC(=O)Cn1nc(-c2ccccc2)c2cc(Cl)ccc21,,27.1% (inactive),
CC1CCN(C(=O)Cn2c3ccccc3c3nc4n(c(=O)c32)CCCS4)CC1,11000 nM,,
COc1ccnc(N2CCN(C(=O)c3ccc(Cl)cc3)CC2)c1,> 12000 nM (inactive),,
O=C(Cn1c2ccccc2c2nc3n(c(=O)c21)CCS3)N1CCOCC1,2660 nM,,
O=C(Cn1nc(C(=O)N2CCCCC2)c2ccccc21)N1CCOCC1,,-6.13% (inactive),
COCCC(=O)N1CCN(c2ccccn2)CC1,,-0.956% (inactive),
COC(=O)Cn1c(-c2ccccc2)nc2ccccc21,,-5.95% (inactive),
CC1CCN(C(=O)Cn2c3ccc(F)cc3c3nc4n(c(=O)c32)CCCS4)CC1,2090 nM,,
O=C(c1cccc(Cl)c1)N1CCN(c2ccccn2)CC1,,8.07% (inactive),
CCCCC(=O)N1CCN(c2ccccn2)CC1,,-2.66% (inactive),
COc1ccc2c(c1)c1nc3n(c(=O)c1n2CC(=O)N1CCC(Cc2ccccc2)CC1)CCS3,,-1.27% (inactive),
N#Cc1ccc(C(=O)N2CCN(c3ccccn3)CC2)cc1,,-16.1% (inactive),
CCOC(=O)c1nn(Cc2ccc(Cl)cc2)c2ccccc12,,4.97% (inactive),
CCOC(=O)c1c2ccccc2nn1Cc1ccc(Cl)cc1,,17.8% (inactive),
CCN(CC)C(=O)Cn1c2ccccc2c2nc3n(c(=O)c21)CCS3,1670 nM and 1820 nM,,
CCCNC(=O)Cn1nc(-c2ccccc2)c2ccccc21,,26.9% (inactive),
COC(=O)Cn1nc(-c2ccc(C)cc2)c2ccccc21,8980 nM,,

Structure (SMILES),AC50 [1],"activity change, negative = inhibition ([2]; at 12 µM (top of the series))",also measured
O=C(c1ccccc1Cl)N1CCN(c2ccccn2)CC1,,8.16% (inactive),
COc1ccc2c(c1)c1nc3n(c(=O)c1n2CC(=O)N1CCC(C)CC1)CCS3,,,"activity change, negative = inhibition ([2]; at 1.2 µM (top of the series)): 15.5% (inactive)"
O=C(Cn1nc(-c2ccccc2)c2cc(Cl)ccc21)N1CCOCC1,,-1.59% (inactive),
CNC(=O)Cn1nc(-c2ccccc2)c2ccccc21,,10.1% (inactive),
c1ccc(-c2n[nH]c3ccccc23)cc1,,24.5% (inactive),
O=C(Cn1c2ccc(F)cc2c2nc3n(c(=O)c21)CCS3)N1CCCCCC1,1360 nM,,
O=C(c1ccc(Cl)cc1)N1CCN(c2cccc(C(F)(F)F)n2)CC1,,-1.86% (inactive),
N#Cc1cccnc1N1CCN(C(=O)c2ccc(Cl)cc2)CC1,,-11.5% (inactive),
N#Cc1cccc(N2CCN(C(=O)c3ccc(Cl)cc3)CC2)n1,,0.43% (inactive),
CC(C)C(=O)N1CCN(c2ccccn2)CC1,,6.09% (inactive),
Cc1cccc(N2CCN(C(=O)c3ccc(Cl)cc3)CC2)n1,,-17.4% (inactive),
O=C(Cn1c2ccccc2c2nc3n(c(=O)c21)CCS3)N1CCCC1,837 nM and 2700 nM,,
O=C(Cn1c2ccccc2c2nc3n(c(=O)c21)CCS3)N1CCCCC1,2080 nM,,
O=C(Cn1c2ccccc2c2nc3n(c(=O)c21)CCS3)NCCc1ccc(Cl)cc1,,-0.805% (inactive),
O=C(C1CCCCC1)N1CCN(c2ccccn2)CC1,,-20.7% (inactive),
O=C(Cn1c2ccc(F)cc2c2nc3n(c(=O)c21)CCS3)N1CCCC1,532 nM,,
O=c1c2[nH]c3ccc(F)cc3c2nc2n1CCS2,2960 nM,,
O=C(c1ccc(Cl)cc1)N1CCN(c2nc3ccccc3o2)CC1,12100 nM,,
CCN(CC)C(=O)Cn1c2ccc(F)cc2c2nc3n(c(=O)c21)CCS3,685 nM,,
O=c1c2[nH]c3ccccc3c2nc2n1CCS2,8160 nM,,
COC(=O)Cn1nc(C)c2ccccc21,,-1.03% (inactive),
O=C(Cn1nc(-c2ccccc2)c2ccccc21)N1CCc2ccccc2C1,,3.01% (inactive),
O=C(Cn1nc(-c2ccccc2)c2ccccc21)NCc1ccc(Cl)cc1,,-6.29% (inactive),
O=C(c1ccc(F)cc1)N1CCN(c2ccccn2)CC1,> 12000 nM (inactive),,
COC(=O)Cn1nc(-c2ccccc2)c2cc(Cl)ccc21,8100 nM,,
